Rows were chosen to be rich in hits. Some 2.7% of all compounds tested hit in one or more screens of this group.
PREPL inh = inhibitors of human prolyl oligopeptidase-like enzyme PREPL | AID 2751 | Q4J6C6 | recombinant PREPL, fluorescence polarization activity-based probe | inhibition, % at 5.96 µM | actives 0.68% (n = 320,000); in the data active = inhibition above about 43%;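 note: 0% = enzyme with DMSO and 100% = wells lacking enzyme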
Hep lipid drop = modulators of hepatic lipid droplet formation; AML12 mouse hepatocytes, oleate lipid droplets, BODIPY imaging; inhibition, % at 6.5 µM; actives 0.4% (n = 240,000); AID 1656;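 active = lipid droplet intensity inhibited by at least 50%, with more than 500 cells counted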
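Assay system: AML12 hepatocytes (mouse); Probe or stimulus: oleic acid at 100 µM to induce lipid droplet formation; Dosing: compound at 6.5 µM only; Schedule: compound with oleate, overnight; Detection: fluorescence imaging, 20x objective, two fields per well; Measure: % inhibition of lipid droplet signal.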
MC4R ag barr = activates human MC4R beta-arrestin recruitment; AID 540308; U2OS MC4R beta-arrestin complementation, luminescence; percent of melanotan II response, DMSO zero; activation, % at 8.9 µM; actives 0.98% (n = 360,000);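 active = activation above a per-plate cutoff, the mean activation of sample wells on that plate plus 3 SD, cut at about 8% in these data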
m5-HT2A agonist = mouse HTR2A agonism via beta-arrestin recruitment; CHO-K1 mHTR2A beta-arrestin complementation, luminescence; percent of 30 µM serotonin response; activation, % at 7.6 µM; actives 0.66% (n = 360,000); AID 624169;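 active = activation above a run cutoff, the mean activation of all tested compounds plus 3 SD, cut at about 14% in these data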;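 note: 0% = plate median of compound wells and 100% = 30 µM serotonin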
MC4R antagonist = blocks human MC4R cAMP signaling | inhibition, % at 6.5 µM | actives 0.48% (n = 360,000) | P32245 | MC4R-expressing cells, MTII-stimulated cAMP, LANCE TR-FRET;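 active = inhibition above its plate's cutoff, the mean of tested wells on that plate plus 3 SD, cut at about 29% in these data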;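 note: 0% = Melanotan II alone and 100% = Melanotan II plus saturating MCL0020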
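Material: U2OS-MC4R stable cell line | Reagent: Melanotan II challenge after compound preincubation | Doses: One concentration, 6.5 µM nominal | Incubation: 30-min compound preincubation, 1-h Melanotan II challenge, 1-h detection, room temperature | Signal: TR-FRET cAMP assay | Replicates: One well per compound, no replicates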
NTR1 ag = agonists of human neurotensin receptor NTR1. actives 0.17% (n = 330,000). P30989. activation, % at 20 µM. NTR1-U2OS beta-arrestin-GFP spot imaging, agonist mode;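 active = activation at or above 40% of the spot to cytoplasm intensity ratio, with at least 20 cells analyzed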;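 note: 0% = DMSO without peptide and 100% = 100 nM NTR1 peptide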
Target sequence (P30989 whole entry, looked up): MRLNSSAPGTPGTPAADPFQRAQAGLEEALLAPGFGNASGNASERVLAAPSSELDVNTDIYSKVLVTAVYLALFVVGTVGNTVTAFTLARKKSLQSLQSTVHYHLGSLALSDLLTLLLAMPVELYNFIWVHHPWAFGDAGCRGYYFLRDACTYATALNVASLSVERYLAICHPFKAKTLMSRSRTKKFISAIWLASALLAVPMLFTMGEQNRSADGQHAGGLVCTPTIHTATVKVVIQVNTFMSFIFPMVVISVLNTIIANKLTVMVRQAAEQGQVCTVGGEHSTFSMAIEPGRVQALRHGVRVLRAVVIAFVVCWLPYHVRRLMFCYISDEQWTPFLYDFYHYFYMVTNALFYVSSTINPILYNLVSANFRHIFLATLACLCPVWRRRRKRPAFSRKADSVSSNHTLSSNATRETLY
OPRM1 ag = activates human mu opioid receptor in HTR2A counterscreen. shares compounds with m5-HT2A agonist. U2OS OPRM1 beta-arrestin PathHunter, luminescence; DMSO 0%, DAMGO 9.3 µM 100%. activation, % at 9.3 µM. actives 5.3% (n = 2,300);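 active = mean activation above the mean of DMSO-only wells plus 3 SD, cut at about 0.5% in these data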
HTR2A ag conf = mouse HTR2A agonism confirmed; shares compounds with m5-HT2A agonist; CHO-K1 PathHunter beta-arrestin recruitment, luminescence; DMSO 0%, 30 µM serotonin 100%; activation, % at 7.6 µM; actives 19% (n = 2,300);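 active = mean activation across triplicates above the hit threshold derived in the original primary screen, cut at about 15% in these data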
Numbers without * were called inactive.

Screening COC(=O)C1C2CCCCC1C(=O)O2 (stereo unspecified) returned MC4R ag barr -1, m5-HT2A agonist -4 and MC4R antagonist 10.
Screening COc1ccc(/C=C/C(=O)Nc2nonc2NC(C)=O)cc1 returned PREPL inh -5, Hep lipid drop -1, MC4R ag barr -2, m5-HT2A agonist 25*, MC4R antagonist -6, NTR1 ag 0, OPRM1 ag -1 and HTR2A ag conf -3.
For Cc1oc2c(c1C(=O)c1ccccc1)C(=O)C(=O)c1ccccc1-2 the results were PREPL inh 36, MC4R ag barr 3, m5-HT2A agonist 9, MC4R antagonist -10 and NTR1 ag 14.
COc1cc2nc(SCc3ccc(F)cc3)n(Cc3cccs3)c(=N)c2cc1OC was read as PREPL inh 26, MC4R ag barr 2, m5-HT2A agonist -7, MC4R antagonist -9 and NTR1 ag 7.
Screening Cc1ccc(-n2nc3c(=O)n(CCCC(=O)NCCN4CCN(C)CC4)nc(C)c3c2C)cc1 returned PREPL inh 28, Hep lipid drop 6, MC4R ag barr 0, m5-HT2A agonist 21*, MC4R antagonist -4, NTR1 ag -2, OPRM1 ag 0 and HTR2A ag conf 1.
For CNc1nc(Nc2ccc([N+](=O)[O-])cc2)nc(OCC(F)(F)F)n1 the results were PREPL inh -8, Hep lipid drop 8, MC4R ag barr 1, m5-HT2A agonist 2, MC4R antagonist 15 and NTR1 ag 2.
CCOc1ccc(Cl)cc1CNCCCSc1ncccn1 was read as PREPL inh -12, Hep lipid drop -10, MC4R ag barr -1, m5-HT2A agonist 4, MC4R antagonist -3 and NTR1 ag -1.
`Cc1cccc(C)c1NC(=O)CSC(=O)c1sc2ccccc2c1Cl` gave PREPL inh -12, Hep lipid drop 16, MC4R ag barr 3, m5-HT2A agonist 1, MC4R antagonist -1 and NTR1 ag -1.
For O=C(c1cccc(C(=O)N(c2ccccn2)C2CCCCC2)c1)N(c1ccccn1)C1CCCCC1 the results were PREPL inh 8, Hep lipid drop 18, MC4R ag barr 4, m5-HT2A agonist 30*, MC4R antagonist 24, NTR1 ag 0, OPRM1 ag 0 and HTR2A ag conf 53*.
C=CCn1c(SCC(=O)NCC(=O)OCC)nnc1-c1cccc(OC)c1 was read as PREPL inh 0, Hep lipid drop 11, MC4R ag barr -1, m5-HT2A agonist 20*, MC4R antagonist 4, NTR1 ag 2, OPRM1 ag -1 and HTR2A ag conf -3.
Screening C[C@H]1[C@@H](OC(=O)CCC(=O)O)O[C@@H]2OC3(C)CC[C@H]4[C@H](C)CC[C@@H]1[C@@]24OO3 returned PREPL inh -1.
`COc1ccc(C)cc1NC(=O)CSc1nc2ccccc2nc1N1CC(C)OC(C)C1` (stereo unspecified) gave PREPL inh -2, Hep lipid drop -17, MC4R ag barr 0, m5-HT2A agonist 1, MC4R antagonist 4 and NTR1 ag 2.
Screening CSCCC(=O)N1CC[C@@H](N2CCN(c3ccccc3F)CC2)[C@H](O)C1 returned PREPL inh -4, Hep lipid drop -2, MC4R ag barr -1, m5-HT2A agonist 15*, MC4R antagonist 4, NTR1 ag 0, OPRM1 ag -1 and HTR2A ag conf 45*.
`O=C1Nc2ccccc2/C1=C/c1ccc([N+](=O)[O-])cc1` gave PREPL inh 12, MC4R ag barr 0, m5-HT2A agonist 28*, MC4R antagonist -12, NTR1 ag 10, OPRM1 ag 1.0* and HTR2A ag conf -1.
For CC1CCCN(c2ccc(C(=O)Nc3ccc4c(c3)OCO4)cc2[N+](=O)[O-])C1 (stereo unspecified) the results were PREPL inh 14, Hep lipid drop 9, MC4R ag barr -1, m5-HT2A agonist 38*, MC4R antagonist 3, NTR1 ag 2, OPRM1 ag -1 and HTR2A ag conf 9.
S=c1[nH]nc(CSCc2ccccc2Cl)n1C1CCCCC1 was read as Hep lipid drop 11, MC4R ag barr 3, m5-HT2A agonist 29*, MC4R antagonist 5, OPRM1 ag 0 and HTR2A ag conf -1.
`Cc1ccccc1S(=O)(=O)N1[C@@H](c2ccccc2)C(C(=O)O)=CC[C@H]1c1ccc(Cl)cc1` gave PREPL inh 3, MC4R ag barr -1, m5-HT2A agonist 3, MC4R antagonist 10 and NTR1 ag 15.
Screening O=C(Nc1c(-c2ccc3c(c2)OCO3)[nH][nH]c1=O)c1ccc2c(c1)OCO2 returned m5-HT2A agonist 0.
O=C(COc1ccccc1)Nc1ccc2c(c1)Cc1cc(NC(=O)COc3ccccc3)ccc1-2 was read as PREPL inh -6, Hep lipid drop 4, MC4R ag barr -1, m5-HT2A agonist 8, MC4R antagonist 0 and NTR1 ag 2.
Screening O=C(NCCOc1ccccc1)C1=CC=CN2CCS(=O)(=O)N=C12 returned PREPL inh 21, MC4R ag barr -1, m5-HT2A agonist 1, MC4R antagonist 2 and NTR1 ag -1.
For CCOc1ccc(Nc2cc(C)c3ccccc3n2)cc1 the results were PREPL inh 17, Hep lipid drop -1, MC4R ag barr 0, m5-HT2A agonist 1, MC4R antagonist 7 and NTR1 ag 22.
`COc1ccc(F)cc1C(=O)C1CCCN(Cc2ccc3c(c2)OCCO3)C1` (stereo unspecified) gave PREPL inh 6, Hep lipid drop -11, MC4R ag barr -1, m5-HT2A agonist 26*, MC4R antagonist 3, NTR1 ag 1, OPRM1 ag 2.8* and HTR2A ag conf 28*.
Screening Cn1nc(C(F)(F)F)c(-c2cccc(C(F)(F)F)c2)c1NC(=O)c1ccco1 returned PREPL inh -1, Hep lipid drop 21, MC4R ag barr -1, m5-HT2A agonist 10, MC4R antagonist -2 and NTR1 ag 0.
`Oc1ccc(CCNc2c3ccccc3nc3ccccc23)cc1O` gave PREPL inh 11, Hep lipid drop -3, MC4R ag barr 1, m5-HT2A agonist 42*, MC4R antagonist -18, NTR1 ag 1, OPRM1 ag 0 and HTR2A ag conf 58*.
